This is an account of results in ChEMBL document CHEMBL4414639, “Synthesis, Pharmacological Characterization, and Structure-Activity Relationships of Noncanonical Selective Agonists for α7 nAChRs” (J Med Chem, 2019).

A word on the EC50: it is the concentration giving half of the maximal effect. In general, IC50 refers to the concentration that inhibits the measured activity by half.

Calls of active or inactive are those of the source. The rule behind the calls is not given here.

The target in experiment [1] is T1, Neuronal acetylcholine receptor; alpha4/beta2 (Homo sapiens) (UniProt P17787+P43681). The experiment is described as follows: Antagonist activity at alpha4beta2 nAChR (unknown origin) transfected in HEK cells assessed as decrease in epibatidine-induced intracellular calcium release incubated for 30 mins by FRET assay. (A change in cytosolic calcium serves as a functional read-out for many receptors and channels.)

Experiment [2] deals with T2, 5-hydroxytryptamine receptor 3A (Homo sapiens) (UniProt P46098).
T2 sequence (whole entry): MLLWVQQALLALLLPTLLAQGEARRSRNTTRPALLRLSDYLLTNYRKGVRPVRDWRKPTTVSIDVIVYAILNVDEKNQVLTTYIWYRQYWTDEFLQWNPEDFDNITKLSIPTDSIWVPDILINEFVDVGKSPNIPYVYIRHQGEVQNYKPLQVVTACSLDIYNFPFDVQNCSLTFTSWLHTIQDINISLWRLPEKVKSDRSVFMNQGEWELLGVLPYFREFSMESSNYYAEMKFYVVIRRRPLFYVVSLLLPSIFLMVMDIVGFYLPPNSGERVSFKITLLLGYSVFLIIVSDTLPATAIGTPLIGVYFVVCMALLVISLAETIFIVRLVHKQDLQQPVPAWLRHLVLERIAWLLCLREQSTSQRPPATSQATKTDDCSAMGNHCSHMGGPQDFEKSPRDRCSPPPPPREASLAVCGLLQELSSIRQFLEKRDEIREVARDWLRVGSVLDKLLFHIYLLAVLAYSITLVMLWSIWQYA
The experiment is described as follows: Antagonist activity at 5HT3A (unknown origin) transfected in HEK cells assessed as decrease in agonist-induced intracellular calcium release incubated for 30 mins by FRET assay. It counts as cell-based. In a few lines: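 CNiFER HEK cell monolayers stably expressing the receptor. Test compound at three concentrations in aCSF, preincubated 30 min at 37 °C, 6% CO2, before agonist addition: epibatidine for α4β2, 5-HT for 5-HT3A. TN-XXL FRET ratio (527/485 nm) read over 120 s at 37 °C, agonist injected at 30 s, triplicate wells. Agonist EC50 shifts fitted. KA computed as [A]/(DR−1) (competitive) or [A]/(Δmax/Δ−1) (noncompetitive). At least three independent experiments. α4β2 stoichiometry not distinguished.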

Experiment [3] concerns the target T3, Neuronal acetylcholine receptor subunit alpha-7 (Homo sapiens, UniProt P36544). Description: Agonist activity at alpha7 nAChR (unknown origin) transfected in HEK cells assessed as increase in intracellular calcium release incubated for 30 mins by FRET assay. It counts as cell-based. In a few lines:
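Stable HEK cell line expressing α7 nAChR with TN-XXL FRET calcium biosensor (CNiFER), in DMEM with 10% FBS at 37 °C, 6% CO2. Cells preincubated 30 min at 37 °C in aCSF with PNU-120596 (10 µM final). FRET ratio (527/485 nm, 436 nm excitation) read at 37 °C over 120 s, agonist injected at 30 s, triplicate wells. EC50 from variable-slope sigmoidal fit of mean peak ratios, normalized to 316 µM response.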

Experiment [4] concerns the target T1, Neuronal acetylcholine receptor; alpha4/beta2 (Homo sapiens). Description: Agonist activity at human (alpha4)3 (beta2)2 nAChR expressed in Xenopus laevis oocytes assessed as increase in channel currents at 30 uM at -60 mV holding potential by two electrode voltage clamp assay. It counts as cell-based. In outline: (§1)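 Two-electrode voltage clamp on oocytes at -60 mV in Ringer's (115 mM NaCl, 2.5 mM KCl, 1.8 mM CaCl2, 10 mM HEPES, 1 µM atropine, pH 7.2), 4 mL/min flow. Test compound applied 6 s, then 271 s washout. Normalized to mean of two ACh precontrols: 30 µM for α1β1εδ, 100 µM for α3β4, 100 µM for LS α4β2, 10 µM for HS α4β2.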
For orientation: Two-electrode voltage clamp is typically applied to oocytes expressing channels or transporters.

Experiment [5] shares this target. The experiment is described as follows: Agonist activity at human (alpha4)2 (beta2)3 nAChR expressed in Xenopus laevis oocytes assessed as increase in channel currents at 30 uM at -60 mV holding potential by two electrode voltage clamp assay. The experiment is classed as cell-based. In a few lines: as §1
For experiment [6] the target is unchanged. Description: Inhibition of human (alpha4)2 (beta2)3 nAChR expressed in Xenopus laevis oocytes assessed as increase in channel currents at 30 uM at -60 mV holding potential by two electrode voltage clamp assay. The experiment is classed as cell-based.
Experiment [7] deals with T3, Neuronal acetylcholine receptor subunit alpha-7. Description: Agonist activity at human alpha7 nAChR expressed in Xenopus laevis oocytes assessed as increase in channel currents at 30 uM at -60 mV holding potential by two electrode voltage clamp assay. The experiment is classed as cell-based. In a few lines: (§2)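 Oocytes expressing human α7 nAChR (with human RIC-3 cDNA available), clamped at -60 mV in Ringer's pH 7.2 with 1 µM atropine, 2 mL/min flow. Drug applied 12 s, 211 s washout. Responses normalized to mean of two 60 µM ACh precontrol responses per oocyte. Data from six cells. Concentration-response data fit to the Hill equation. Sequence included 30 µM test compound, then 60 µM ACh, then 10 µM PNU-120596.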

For experiment [8], the target named is T1, Neuronal acetylcholine receptor; alpha4/beta2 (Homo sapiens). Description: Inhibition of human (alpha4)3 (beta2)2 nAChR expressed in Xenopus laevis oocytes assessed as increase in channel currents at 30 uM at -60 mV holding potential by two electrode voltage clamp assay. The experiment is classed as cell-based.
Experiment [9] has as its target T3, Neuronal acetylcholine receptor subunit alpha-7. The experiment is described as follows: Agonist activity at human alpha7 nAChR expressed in Xenopus laevis oocytes assessed as increase in channel currents at 30 uM at -60 mV holding potential followed washout for 211 sec and then 60 uM of Ach was applied by two electrode voltage clamp assay.
The species named for experiment [10] is Mus musculus. The experiment is described as follows: Agonist activity at mouse alpha1beta1epsilondelta nAChR expressed in Xenopus laevis oocytes assessed as increase in channel currents at 30 uM at -60 mV holding potential by two electrode voltage clamp assay. It counts as cell-based. In a few lines: as §1
The target of experiment [11] is T3, Neuronal acetylcholine receptor subunit alpha-7. The experiment is described as follows: Agonist activity at human alpha7 nAChR expressed in Xenopus laevis oocytes assessed as increase in channel currents at -60 mV holding potential by two electrode voltage clamp assay relative Ach. The experiment is classed as cell-based. In outline:
as §2

For experiment [12], the target named is T4, Neuronal acetylcholine receptor; alpha3/beta4 (Homo sapiens) (UniProt P30926+P32297). Description: Inhibition of human alpha3beta4 nAChR expressed in Xenopus laevis oocytes assessed as increase in channel currents at 30 uM at -60 mV holding potential by two electrode voltage clamp assay. It counts as cell-based.
In experiment [13] the target is T3, Neuronal acetylcholine receptor subunit alpha-7. The experiment is described as follows: Inhibition of human alpha7 nAChR expressed in Xenopus laevis oocytes assessed as decrease in ACh-induced channel currents at -60 mV holding potential by two electrode voltage clamp assay. The experiment is classed as cell-based. In outline: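 Human α7 nAChR in oocytes under two-electrode voltage clamp at -60 mV, Ringer's pH 7.2, 2 mL/min. Test compound applied 12 s with 211 s washout, then 60 µM ACh applied. ACh response normalized to the mean of two ACh precontrols per oocyte. Inhibition concentration-response curves from six cells, Hill equation fit.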

For experiment [14], the target named is T4, Neuronal acetylcholine receptor; alpha3/beta4 (Homo sapiens). Description: Agonist activity at human alpha3beta4 nAChR expressed in Xenopus laevis oocytes assessed as increase in channel currents at 30 uM at -60 mV holding potential by two electrode voltage clamp assay. The experiment is classed as cell-based. In a few lines:
as §1

The species entered for experiment [15] is Mus musculus. The experiment is described as follows: Inhibition of mouse alpha1beta1epsilondelta nAChR expressed in Xenopus laevis oocytes assessed as increase in channel currents at 30 uM at -60 mV holding potential by two electrode voltage clamp assay. The experiment is classed as cell-based.

T3 sequence (P36544 whole entry): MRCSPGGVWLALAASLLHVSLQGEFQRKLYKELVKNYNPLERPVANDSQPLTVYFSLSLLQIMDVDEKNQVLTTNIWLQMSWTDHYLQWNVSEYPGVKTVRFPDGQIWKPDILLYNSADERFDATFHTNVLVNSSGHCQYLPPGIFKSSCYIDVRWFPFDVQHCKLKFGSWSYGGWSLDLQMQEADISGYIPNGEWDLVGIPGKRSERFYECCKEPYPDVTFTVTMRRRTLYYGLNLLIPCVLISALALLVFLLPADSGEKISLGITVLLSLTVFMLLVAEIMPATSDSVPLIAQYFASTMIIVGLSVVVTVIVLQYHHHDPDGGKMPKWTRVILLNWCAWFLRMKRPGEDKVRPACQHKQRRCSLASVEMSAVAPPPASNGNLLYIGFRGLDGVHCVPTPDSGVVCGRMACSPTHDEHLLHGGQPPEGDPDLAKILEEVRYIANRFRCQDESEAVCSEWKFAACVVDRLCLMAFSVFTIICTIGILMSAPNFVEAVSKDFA

Consider `Nc1nc(-c2ccsc2)cc(N(Cc2ccccn2)Cc2ccccn2)n1`, for which the Ka in experiment [1] and in [2] was above 10 µM each time. Besides, the concentration for a half-maximal effect (EC50) in experiment [3] was 500 nM.

As for `COc1ccccc1-c1cc(N(Cc2ccccn2)Cc2ccccn2)nc(N)n1`, the Ka was 6.3 µM in [1] and above 10 µM in experiment [2]. The outcome in experiment [4], in [5], in experiment [9], in [10] and in [14] was inactive. The inhibition entry in [6] and in [8] was “inactive” throughout. Moreover, the result in experiment [7] was Active. For the same compound, the 50% effective concentration (EC50) amounted to 350 nM in experiment [11] and 70 nM in experiment [3]. Moreover, the Imax in [11] came out at 0.98. The inhibition entry in experiment [12] is “Active”. Further, the concentration for half-maximal inhibition (IC50) in experiment [13] was 370 nM. Further, the “inhibition activity (active/inactive)” value in experiment [15] is “Active”.

Turning to `COc1ccc(-c2cc(N(Cc3ccccn3)Cc3ccccn3)nc(N)n2)c(OC)c1`, the Ka in experiment [1] is 2.5 µM; in [2], above 10 µM. Moreover, in experiment [3], the EC50 came out at 70 nM.
